Tests used:
Rattus norvegicus [1] = organism: Rattus norvegicus; assay: Concentration required to inhibit insulin release in rat; type: functional
Rattus norvegicus [2] = organism: Rattus norvegicus; assay: Effective dose required for relaxation of the 30 mM KCl-induced contraction of rat aortic rings; type: functional; settings: Aorta, read-out: ED50 (the source's name)
Summary of the method: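 Endothelium-denuded transverse aortic rings (3–4 mm) from fed Wistar rats (180–220 g); isometric tension by force transducer. After 60 min equilibration, contracted with 30 mM KCl; once stable, drug added cumulatively to maximal relaxation or 0.3 mM. Relaxation as % of KCl contraction; ED50 (50% inhibition of KCl plateau) from dose–response curves; mean ± SEM (n).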

Rattus norvegicus [3] = organism: Rattus norvegicus; assay: Percent inhibition of residual insulin release from rat pancreatic islets in the presence of 16.7 mM glucose at 10 uM concentration; type: functional
Summary of the method: (§1)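 Islets isolated by collagenase from fed Wistar rats (180–220 g); groups of 10 islets preincubated 30 min at 37 °C in bicarbonate salt medium with 2.8 mM glucose and 0.5% dialyzed albumin under O2/CO2 95:5, then incubated 90 min at 37 °C with 16.7 mM glucose plus drug. Insulin measured by radioimmunoassay against rat insulin standard; residual release as % of drug-free 16.7 mM glucose control; IC50 estimated.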

Rattus norvegicus [4] = organism: Rattus norvegicus; assay: Estimated selectivity ratio of ED50 and IC50 in rat was calculated; type: functional
Rattus norvegicus [5] = organism: Rattus norvegicus; assay: Percent inhibition of residual insulin release from rat pancreatic islets in the presence of 16.7 mM glucose at 1 uM concentration; type: functional; summary of the method: as §1
Rattus norvegicus [6] = organism: Rattus norvegicus; assay: Percent inhibition of residual insulin release from rat pancreatic islets in the presence of 16.7 mM glucose at 50 uM concentration; type: functional; summary of the method: as §1
Rattus norvegicus [7] = organism: Rattus norvegicus; assay: Percent inhibition of residual insulin release from rat pancreatic islets in the presence of 16.7mM glucose at 0.1 uM concentration; type: functional
Summary of the method: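 Islets isolated by collagenase from fed Wistar rats (180–220 g). Groups of 10 islets preincubated 30 min at 37 °C in bicarbonate salt medium with 2.8 mM glucose, 0.5% dialyzed albumin, gassed O2/CO2 95:5. Then incubated 90 min at 37 °C with 16.7 mM glucose plus drug. Insulin measured by radioimmunoassay against rat insulin; expressed as % of drug-free 16.7 mM glucose control; mean ± SEM (n).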

[8] = pKa value determined at 20 °C

Compound | IC50 (Rattus norvegicus [1]) | EC50 (Rattus norvegicus [2]) | RIS (Rattus norvegicus [3]) | Selectivity (Rattus norvegicus [4]) | RIS (Rattus norvegicus [5]) | RIS (Rattus norvegicus [6]) | RIS (Rattus norvegicus [7]) | pKa [8]
CC(C)(C)NC1=NS(=O)(=O)c2cc(Cl)ccc2N1 | > 10 µM | 1.4 µM | 64.4% | <0.14 |  |  |  | 
CCNC1=NS(=O)(=O)c2cc(Br)ccc2N1 | < 1 µM | 6.2 µM | 6.5% | >6 | 38.1% | 4.6% |  | 
CCCNC1=NS(=O)(=O)c2cc(F)ccc2N1 | 2 µM | 166 µM | 15.1% | 83 | 69.2% | 7.7% |  | 
O=S1(=O)NC(NC2CCC2)=Nc2ccc(I)cc21 | < 10 µM | 22.2 µM | 30.6% | >2.2 |  |  |  | 
CCC(C)NC1=NS(=O)(=O)c2cc(I)ccc2N1 (stereo not drawn) | > 10 µM | 1.3 µM | 64.8% | <0.13 | 84.2% | 22.5% |  | 
CNC1=NS(=O)(=O)c2cc(Br)ccc2N1 | 1.8 µM | 31 µM | 7.3% | 17 | 69.9% | 6.4% |  | 
CC(C)NC1=NS(=O)(=O)c2cc(Br)ccc2N1 | 0.5 µM |  | 8.1% | 9.6 |  | 6.7% | 91% | 9.41
CCC(C)NC1=NS(=O)(=O)c2cc(F)ccc2N1 (stereo not drawn) | 1.6 µM | 39.2 µM | 6.9% | 25 | 64.6% | 5.9% |  | 
CCC(C)(C)NC1=NS(=O)(=O)c2cc(Cl)ccc2N1 | > 10 µM | 0.29 µM | 83.2% | <0.029 |  |  |  | 
CCC(C)NC1=NS(=O)(=O)c2cc(Br)ccc2N1 (stereo not drawn) | 4 µM | 5.6 µM | 26.8% | 1.4 | 92.5% | 4% |  | 
O=S1(=O)NC(NC2CC2)=Nc2ccc(Br)cc21 | 3.1 µM | 89.4 µM | 21.1% | 29 | 85.1% | 4.6% |  | 
CCNC1=NS(=O)(=O)c2cc(Cl)ccc2N1 | < 1 µM | 39.9 µM | 10.7% | >40 | 29.2% | 2.1% |  | 
O=S1(=O)NC(NC2CCC2)=Nc2ccc(F)cc21 | 1.3 µM | 71.8 µM | 7.8% | 55 | 58.2% | 5.9% |  | 
CC(C)NC1=NS(=O)(=O)c2cc(I)ccc2N1 | 2.1 µM | 7.7 µM | 9.6% | 3.7 | 74.8% | 5.6% | 99.2% | 9.28
CC(C)NC1=NS(=O)(=O)c2cc(Cl)ccc2N1 |  | 36.3 µM | 4.9% | 52 |  | 5.7% |  | 9.51
CC1=Nc2ccc(Cl)cc2S(=O)(=O)N1 [DIAZOXIDE] |  | 22.4 µM |  |  |  | 26.7% |  | 
CCCNC1=NS(=O)(=O)c2cc(Cl)ccc2N1 |  | 55.5 µM | 14.2% | 21 | 83.4% | 3.6% |  | 
CNC1=NS(=O)(=O)c2cc(F)ccc2N1 | 2.2 µM | > 300 µM | 7.7% | >136 | 76.1% | 5.7% |  | 
CC(C)C(C)NC1=NS(=O)(=O)c2cc(Cl)ccc2N1 (stereo not drawn) | > 10 µM | 1.2 µM | 62.7% | <0.12 | 88.1% | 11% |  | 
O=S1(=O)NC(NC2CC2)=Nc2ccc(F)cc21 | 5.1 µM | > 300 µM | 32.5% | >58 | 104.5% | 7.5% |  | 

Compound | IC50 (Rattus norvegicus [1]) | EC50 (Rattus norvegicus [2]) | RIS (Rattus norvegicus [3]) | Selectivity (Rattus norvegicus [4]) | RIS (Rattus norvegicus [5]) | RIS (Rattus norvegicus [6]) | RIS (Rattus norvegicus [7]) | pKa [8]
CC(C)C(C)NC1=NS(=O)(=O)c2cc(F)ccc2N1 (stereo not drawn) | 2.8 µM | 26.4 µM | 10.6% | 9 | 87.7% | 7.9% |  | 
O=S1(=O)NC(NC2CCCC2)=Nc2ccc(F)cc21 | 1.8 µM | 58 µM | 6.6% | 32 | 68.8% | 5.4% |  | 
O=S1(=O)N=C(NC2CCC2)Nc2ccc(Cl)cc21 | 1.3 µM | 34.9 µM | 6.4% | 27 | 60.2% | 8.1% |  | 
CC(N/C(=N\C#N)Nc1ccncc1)C(C)(C)C (stereo not drawn) [PINACIDIL ANHYDROUS] | > 100 µM | 0.35 µM |  |  | 97.7% | 88.8% |  | 
C=CCNC1=Nc2ccc(Cl)cc2S(=O)(=O)N1 | 3.1 µM | 28.9 µM | 17.3% | 9 | 87.9% | 7.8% |  | 
CC(C)C(C)NC1=NS(=O)(=O)c2cc(I)ccc2N1 (stereo not drawn) | > 50 µM | 0.94 µM | 86.2% | <0.02 | 91.9% | 51.7% |  | 
CCC(C)NC1=NS(=O)(=O)c2cc(Cl)ccc2N1 (stereo not drawn) | 3.1 µM | 15.5 µM | 19.9% | 5 | 85.4% | 5.5% |  | 
CCNC1=NS(=O)(=O)c2cc(F)ccc2N1 | 1 µM | > 300 µM | 8.6% | >300 | 50.8% | 6.3% |  | 
CCC(CC)NC1=NS(=O)(=O)c2cc(Cl)ccc2N1 | 4.5 µM | 93.6 µM | 31.7% | 21 | 93.7% | 8.1% |  | 
CNC1=NS(=O)(=O)c2cc(Cl)ccc2N1 | 1.1 µM | 142 µM | 4.4% | 129 | 55.1% | 2.4% |  | 
CC(C)C(C)NC1=NS(=O)(=O)c2cc(Br)ccc2N1 (stereo not drawn) | > 10 µM | 2.6 µM | 98.4% | < 0.26 | 97.2% | 21.4% |  | 
CC(C)NC1=NS(=O)(=O)c2cc(F)ccc2N1 | 0.8 µM |  | 3.7% | 54 |  | 3.3% |  | 9.63
O=S1(=O)NC(NC2CCC2)=Nc2ccc(Br)cc21 | 1.1 µM | 21.7 µM | 9.6% | 20 | 54.8% | 6.1% |  | 
CCC(CC)NC1=NS(=O)(=O)c2cc(I)ccc2N1 | > 10 µM | 79.1 µM | 67% | <7.9 |  | 17% |  | 
C=CCNC1=Nc2ccc(F)cc2S(=O)(=O)N1 | 2.7 µM | > 300 µM | 12.8% | >111 | 84.1% | 4.1% |  | 
O=S1(=O)NC(NCC2CC2)=Nc2ccc(F)cc21 | < 10 µM | 146 µM | 39.8% | >15 |  | 6.4% |  | 
C=CCNC1=Nc2ccc(Br)cc2S(=O)(=O)N1 | 2.8 µM | 3 µM | 23.7% | 1.1 | 77.2% | 4.8% |  | 
CCCNC1=NS(=O)(=O)c2cc(Br)ccc2N1 | < 10 µM | 5.9 µM | 34.7% | >0.6 |  | 7.1% |  | 
O=S1(=O)N=C(NC2CC2)Nc2ccc(Cl)cc21 | 3.4 µM | 190 µM | 26.6% | 56 | 84% | 5.8% |  | 
O=S1(=O)NC(NCC2CC2)=Nc2ccc(Cl)cc21 | > 10 µM | 41.2 µM | 65.9% | <4 |  | 15.2% |  | 

Reference: ChEMBL document CHEMBL1145857, “Toward tissue-selective pancreatic B-cells KATP channel openers belonging to 3-alkylamino-7-halo-4H-1,2,4-benzothiadiazine 1,1-dioxides” (J Med Chem, 2003)
